A selection: hits, their analogues and other compounds. The true share with any hit is near 4.5%.
PERK inh: inhibitors of human PERK kinase; 0.17% of 220,000 active; AID 1416; CHO PERK-DD fusion, SEAP luminescence translation reporter; Q9NZJ5; inhibition, % at 5.6 µM;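 active means inhibition above the mean inhibition of all tested compounds plus 3 SD, set separately per screening campaign, cut at about 2.9% in these data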;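 further: PERK kinase domain activated by AP20187 dimerizer at 100 nM; 0% = DMSO with dimerizer and 100% = rapamycin at 8.4 µM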
Target sequence (Q9NZJ5 whole entry, looked up, the tested form may be a part): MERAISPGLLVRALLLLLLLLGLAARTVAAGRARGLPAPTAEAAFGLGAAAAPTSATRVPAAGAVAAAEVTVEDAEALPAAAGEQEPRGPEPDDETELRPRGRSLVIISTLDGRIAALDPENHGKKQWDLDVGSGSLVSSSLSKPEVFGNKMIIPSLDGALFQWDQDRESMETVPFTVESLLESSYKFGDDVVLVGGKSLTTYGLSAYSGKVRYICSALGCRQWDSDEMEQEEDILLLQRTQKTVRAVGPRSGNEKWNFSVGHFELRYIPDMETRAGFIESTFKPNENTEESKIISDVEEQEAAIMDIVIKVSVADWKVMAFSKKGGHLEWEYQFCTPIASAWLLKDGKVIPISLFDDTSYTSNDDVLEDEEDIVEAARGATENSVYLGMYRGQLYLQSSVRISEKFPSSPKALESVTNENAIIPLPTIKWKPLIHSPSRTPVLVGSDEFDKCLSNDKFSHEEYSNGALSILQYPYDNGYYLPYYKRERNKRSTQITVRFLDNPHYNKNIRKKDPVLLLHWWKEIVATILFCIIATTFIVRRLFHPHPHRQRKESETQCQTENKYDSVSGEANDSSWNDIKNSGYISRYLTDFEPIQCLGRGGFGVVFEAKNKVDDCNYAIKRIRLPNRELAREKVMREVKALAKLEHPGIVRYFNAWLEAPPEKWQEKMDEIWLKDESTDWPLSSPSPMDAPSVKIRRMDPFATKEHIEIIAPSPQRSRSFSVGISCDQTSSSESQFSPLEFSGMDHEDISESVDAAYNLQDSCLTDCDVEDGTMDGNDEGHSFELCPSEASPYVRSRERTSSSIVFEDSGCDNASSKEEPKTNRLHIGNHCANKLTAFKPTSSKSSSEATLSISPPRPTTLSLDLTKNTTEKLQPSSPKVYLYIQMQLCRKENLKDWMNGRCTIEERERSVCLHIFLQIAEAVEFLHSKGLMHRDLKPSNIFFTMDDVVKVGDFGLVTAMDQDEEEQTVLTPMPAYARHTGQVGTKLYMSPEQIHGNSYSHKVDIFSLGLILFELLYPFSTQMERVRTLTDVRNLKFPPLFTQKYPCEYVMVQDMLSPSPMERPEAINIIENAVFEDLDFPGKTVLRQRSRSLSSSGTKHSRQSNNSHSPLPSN
Mdm2 ligase inh: Mdm2 E3 ligase (human) inhibition; AID 1230; 0.11% of 210,000 active; cell-based MDM2 ubiquitination luciferase reporter, 2 h; 0 = plate control, 100 = twice control, blank-subtracted; signal enhancement, % at 5 µM; Q00987;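 active means signal enhancement of 30% or more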;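 further: luminescence tracks abundance of the self-degrading MDM2-luciferase fusion protein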
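Timing – 2 h compound exposure at 37 °C · Assay system – mammalian cells stably expressing self-ubiquitinating, self-degrading MDM2 E3–luciferase fusion · Amount – 2000 cells seeded into each well · Measure – % luminescence enhancement versus blank-corrected plate control mean · Measured by – SteadyLite luminescence, 15 min reagent step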
STAT1 activator: increases IFN-gamma driven STAT1 reporter signal; NIH 3T3 STAT1-luciferase reporter, luminescence; 100% = IFN-gamma alone, no compound; AID 932; activation (% of control), % at 5.5 µM; 2.6% of 200,000 active;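 active means activation above the screen-wide mean activation plus 3 SD, cut at about 130% in these data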;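 further: raw ratio to IFN-gamma control signal so 100% means no change and 0% no light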
AHR act: human AHR activation; P35869; AHR-responsive luciferase reporter cells, luminescence; activation, % at 5 µM; 2.5% of 320,000 active; in the data active means activation above about 47%;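 further: 0% = vehicle wells and 100% = reference agonist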
NF-kB neuron act: compounds increasing NF-kB expression in human neuronal cells | fold change at 12.5 µM | 1.6% of 190,000 active | NF-kB reporter expression; hits give high values; in the data active means fold change above about 3.3
APP 5'UTR act: APP 5'UTR luciferase reporter activation; SH-SY5Y APP 5'UTR luciferase reporter, luminescence; zero percent = DMSO vehicle wells; activation, % at 2 µM; 1% of 190,000 active;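 active means activation above a set limit, based on mean plus 3 SD of controls, cut at about 140% in these data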
Active calls of the source: *; / = no result shown.

SMILES	PERK inh	Mdm2 ligase inh	STAT1 activator	AHR act	NF-kB neuron act	APP 5'UTR act
CN(C)c1nc(-c2cn(CCC#N)c3ccccc23)cs1	/	/	/	62*	/	/
CSc1ccc(-c2nc3cnccn3c2Nc2ccc3c(c2)OCO3)cc1	0	-7	108	188*	0.93	-5
Cc1ccccc1NC(=O)NNC(=O)CCc1ccccc1	/	/	/	-3	/	/
COc1cc(/C=N/NC(=O)c2ccc(COc3ccccc3Cl)o2)cc(Br)c1O	0	8	104	40	1.1	27
CCNc1nc(NC(C)(C)C)nc(N2CCCCC2)n1	1	-26	64	7	1.6	3
O=c1c(Cl)c(N/N=C/c2ccc(Cl)cc2)cnn1-c1ccccc1	-1	2	102	50*	1.5	-9
COc1cccc(C(=O)Cn2c(=N)n(C)c3ccccc32)c1	0	-13	84	52*	4.4*	229*
CCN1CCN(C(=O)CCc2nc3ccccc3c(=O)[nH]2)CC1	1	37*	104	5	1.1	5
CC1=NN(c2nc3ccccc3[nH]2)C(=O)C1Cc1ccccc1 (stereo unspecified)	0	-19	/	3	/	/
O=C(N/N=C/c1ccc(Br)s1)Nc1ccccc1	0	-3	130*	13	1.7	21
Cc1ccc(-c2nc3ccc([N+](=O)[O-])cc3[nH]2)cc1	1	-73	71	0	5.9*	152*
CCC(=O)Nc1cnc(NC(=O)c2cccc(F)c2)cc1C	0	-28	142*	9	2.8	81
COc1cccc(N2CCN(c3cnc4ccccc4n3)CC2)c1	1	-1	134*	-5	1.1	41
C/C(=N\Nc1nc(C)cc(-c2ccccc2)n1)c1ccc(C)o1	0	-7	92	47*	0.4	-6
COc1ccc(CC(=O)N2CCCC2)c(OC)c1	/	/	/	2	/	/
COc1cccc(C(=O)N/N=C/c2cn[nH]c2-c2ccc(OC)cc2OC)c1	0	-17	101	32	1	-11
COc1cc(/C=C2/NC(=O)N(Cc3ccccc3F)C2=O)cc(OC)c1O	2	-15	109	1	0.8	-1
COc1ccc(C(C)=O)cc1COC(=O)c1cccnc1SC	0	-10	98	3	3.9*	-2
Cc1nn(Cc2ccc(F)cc2)c(Cl)c1/C=N/NC(=O)c1cccnc1	-1	-7	102	52*	0.68	-1
COc1cc2c(cc1NC(=O)CSCC(=O)O)oc1ccccc12	0	-13	93	12	1.2	19
CCOc1cccc(/C=N/NC(=O)c2cc(C3CC3)[nH]n2)c1O	/	/	/	53*	/	/
COc1cc(C2=CN(Cc3ccccc3)CCC2=O)cc(OC)c1OC	/	/	/	6	/	/
COCCCNc1nc(N)c([N+](=O)[O-])c(Nc2cc(OC)ccc2OC)n1	1	-11	/	21	/	/
CC(=O)Nc1ccc2c(c1)nc1n2CCSC1	0	-21	98	-3	1.3	-2
COCCCNC(=O)c1c(N)n(-c2ccc3c(c2)OCO3)c2nc3ccccc3nc12	-1	-11	104	52*	0.79	-10
SMILES	PERK inh	Mdm2 ligase inh	STAT1 activator	AHR act	NF-kB neuron act	APP 5'UTR act
O=C1NC(c2ccc3c(c2)OCO3)Oc2ccccc21 (stereo unspecified)	0	1	102	10	1.1	8
CC1CC(C)CN(C(=O)COC(=O)Cc2ccc(Br)cc2)C1 (stereo unspecified)	/	/	/	1	/	/
O=Nc1c(O)n(Cc2cccc(C(F)(F)F)c2)c2ccccc12	1	-13	89	1	0.57	-4
Cc1cc(-c2sccc2Br)nc(-n2cccc2)n1	0	-11	98	/	1.1	10
N#Cc1ccc(N2Cc3ccccc3C2=NC(=O)c2cccnc2Cl)cc1	0	-5	107	-6	5*	2
Cc1ccccc1-c1nnc(SCc2ccccc2F)o1	1	-28	148*	-4	6.4*	142*
Cc1cccc(CS(=O)(=O)Cc2ccc(C(=O)NC3CCCCC3)o2)c1	/	/	/	2	/	/
COc1cc(NC(=O)CSc2nc3ccccc3cc2C)c(C(=O)O)cc1OC	0	-11	99	-1	8.7*	5
CCCn1ncc2c(Nc3ccc(C)c(C)c3)ncnc21	/	/	/	5	/	/
